A selection: hits, their analogues and other compounds. The true share with any hit is near 4%.
E-sel inducer – induces E-selectin expression in human endothelial cells. HUVEC E-selectin immunofluorescence imaging; normalized: neutral wells 0, TNF-alpha wells 100. 0.37% of 260,000 active. P16581. activation, % at 7.58 µM;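 active = mean E-selectin-positive cell signal at least 10% of the positive control, reached in at least 60% of replicates, without over 20% cell loss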
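Assay system: HUVEC primary endothelial cells. Input: 3,000 HUVEC seeded per well. Doses: one compound dose added by pin transfer. Read-out basis: % PE-positive cells. Benchmarks: TNF-alpha high, DMSO low. Detection: immunofluorescence imaging. Buffer or medium: EGM-2, gelatin.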
FGF22 binding – FGF22 (human) thermal shift binding; recombinant FGF22 thermal shift, SYPRO orange fluorescence; percent of sucrose octasulfate shift, DMSO zero; activity (Tm shift, normalised), % at 9.99 µM; 1.5% of 340,000 active;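 active = mean Tm shift, scaled 0 neutral to 100 positive control, at about 1.3% or above, every replicate too, limit read from the data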
Target sequence (Q9HCT0 whole entry, looked up): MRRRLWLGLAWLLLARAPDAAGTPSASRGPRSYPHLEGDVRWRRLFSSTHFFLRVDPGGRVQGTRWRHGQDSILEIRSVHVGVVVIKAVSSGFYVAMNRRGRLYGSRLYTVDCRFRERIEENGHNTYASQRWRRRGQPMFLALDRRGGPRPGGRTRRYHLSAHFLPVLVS
FN deposit inh – fibronectin deposition inhibition; AH1F fibroblasts, Alexa488-fibronectin deposition fluorescence, overnight; inhibition, % at 12.6 µM; 0.086% of 350,000 active;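 active = mean inhibition across replicates of 30% or more, regardless of how many single replicates reach that level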;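 note: positive control wells lacked labelled fibronectin entirely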
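material = AH1F fibroblast monolayer depositing Alexa488-labelled fibronectin into matrix | amount = 10000 AH1F cells/well | buffer or medium = DMEM plus 2% serum, read in PBS | incubation = 1 h cell adhesion before compound, then overnight fibronectin incubation | detection = fluorescence at 485 nm excitation, 525 nm emission | evaluation = percent inhibition as loss of matrix-bound fibronectin fluorescence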
rRNA inh HTS – selective bacterial rRNA inhibition in E. coli; E. coli WT GFP vs humanized-ribosome RFP mutants, fluorescence, 24 h; active compounds read low; DMSO median 0, no signal -100; GFP signal change (wild-type ribosome), % (concentration not given with the values); 1.6% of 350,000 active; AID 720706;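 active = significant combined selectivity score with lowered wild-type GFP, culture density cut under 30%, mutant RFP and density less affected; inactive = any of these conditions unmet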
SIRT5 block – sirtuin-5 (human) deacylase inhibition; inhibition, % at 15 µM; Purified SirT5, succinyl-peptide AMC, trypsin-coupled fluorescence; AID 652115; 1.1% of 330,000 active; Q9NXA8; in the data active = inhibition above about 15%
Target sequence (Q9NXA8 whole entry, looked up): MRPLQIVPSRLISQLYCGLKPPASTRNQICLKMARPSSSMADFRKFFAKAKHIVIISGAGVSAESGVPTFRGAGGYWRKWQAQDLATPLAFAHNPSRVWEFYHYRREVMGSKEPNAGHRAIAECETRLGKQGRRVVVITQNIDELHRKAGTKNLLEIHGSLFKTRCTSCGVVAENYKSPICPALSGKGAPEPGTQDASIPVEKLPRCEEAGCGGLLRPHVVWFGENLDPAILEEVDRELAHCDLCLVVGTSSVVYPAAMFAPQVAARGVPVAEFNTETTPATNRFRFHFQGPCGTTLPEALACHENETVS
C2C12 statin – suppressors of simvastatin-induced myotoxicity in C2C12 myotubes | ATP luminescence, 48 h; scaled: DMSO 0, geranylgeraniol control 100 | rescue of ATP level, % at 7.49 µM | 0.78% of 330,000 active;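 active = mean ATP rescue above about 67%, or every replicate alone reaching that limit, limit read from the data, passing the limit was not always enough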;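 note: myotubes were challenged with 10 µM simvastatin during compound exposure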
Active calls of the source: *; ? = inconclusive; nt = no result given.

SMILES	E-sel inducer	FGF22 binding	FN deposit inh	rRNA inh HTS	SIRT5 block	C2C12 statin
Cc1ccccc1S(=O)(=O)N[C@H]1CC[C@@H](CCNS(=O)(=O)c2cccc(F)c2)O[C@H]1CO	-0.1	-0.3	-7.6	-0.5	-0.7	0.4
CC(C)(Oc1ccc(Cl)cc1)C(=O)NCc1ccco1	nt	nt	nt	nt	nt	122.8*
O=C(CSc1nc2ccccc2s1)N/N=C/c1ccc(C(=O)O)cc1	nt	0.6	34.6*	9.7	-4.0	nt
Cc1cc2c3c(c1)C1(SCC(=O)N1c1ccc(F)cc1)C(=O)N3C(C)(C)CC2C (centres undefined)	nt	nt	-6.7	nt	nt	110.5*
C[C@H](CO)N1C[C@H](C)[C@H](CN(C)S(C)(=O)=O)OCCCC[C@H](C)Oc2ccc(NS(=O)(=O)c3ccc(F)cc3)cc2C1=O	-0.1	-0.1	nt	-3.8	-3.1	?
Nc1nn(-c2ccccc2)c(N)c1N=Nc1cccc(F)c1	2.3	0.1	9.1	-35.8*	nt	nt
CO[C@H]1CN(C)C(=O)c2cc(NC(C)=O)ccc2OC[C@@H](C)N(Cc2cccnc2)C[C@H]1C	0.3	nt	-6.4	1.0	nt	-13.6
CCOC(=O)Cn1c(=O)c2c(nc3n2CCCCN3c2ccc(OCC)cc2)n(C)c1=O	0.1	0.0	1.0	4.1	-3.7	1.9
N#CC(C(=S)Nc1ccccc1)c1nc2ccccc2[nH]1 (centres undefined)	18.0	0.1	-12.8	-37.5*	1.3	-2.9
CSc1sc(C(=O)Nc2ccc(F)cc2F)c2c1C=CCC2	0.0	-0.2	11.1	-26.4*	-5.9	nt
O=C(c1ccccn1)N1CC[C@@H]2[C@H](CO)Nc3ccc(Br)cc3[C@@H]21	0.9	-0.1	-8.0	2.8	4.5	26.8
COc1ccc(S(=O)(=O)Nc2cccc3c2O[C@H](CN(C)C(=O)Nc2c(C)noc2C)[C@H](C)CN([C@H](C)CO)C3=O)cc1	96.0*	0.3	nt	-4.4	0.2	-21.0
CCOC(=O)CSc1nc(-c2ccccc2)nc2ccc(C)cc12	5.7	43.4*	-3.9	19.6	-5.4	nt
NC(=O)CSc1nnc(-c2ccccc2Br)n1-c1cccc(C(F)(F)F)c1	nt	nt	nt	nt	nt	4.3
O=C(O)CC(c1ccccc1)n1cccc1 (centres undefined)	nt	nt	0.6	nt	nt	114.5*
Cc1ccc(S(=O)(=O)Nc2ccc3c(c2)C(=O)N([C@@H](C)CO)C[C@@H](C)[C@@H](CN(C)C(=O)Nc2cccc4ccccc24)OCCCC[C@@H](C)O3)cc1	-0.3	-0.3	-12.4	0.5	16.6*	nt
O=c1[nH]c(Cc2ccccc2)nc2scc(-c3ccccc3)c12	nt	nt	nt	nt	nt	1.1
O=C(O)CCCN1C(=O)/C(=C/c2cn(-c3ccccc3)nc2-c2cccs2)SC1=S	nt	nt	-8.3	nt	nt	nt
O=C(Cc1ccc(Cl)cc1)SCc1ccccc1	0.2	43.7*	0.3	5.7	4.2	18.1
O=C(C1CCOCC1)N1C[C@@H]2[C@H](c3ccccc31)[C@@H](CO)N2C(=O)c1ccccc1	0.6	-0.6	nt	4.9	6.2	-3.8
COCC(=O)N(C)C[C@@H]1Oc2ncc(C#Cc3ccccc3)cc2C(=O)N([C@H](C)CO)C[C@@H]1C	0.7	-0.1	12.9	2.6	-0.2	7.4
Cc1noc(C)c1NC(=O)N(C)C[C@@H]1Oc2ccc(NC(=O)Cn3cnnn3)cc2C(=O)N([C@@H](C)CO)C[C@@H]1C	102.7*	-0.4	nt	0.6	2.0	1.8
Cc1cc(/C=N/Nc2ccc([N+](=O)[O-])cn2)c(C)n1-c1ccc(C(=O)O)cc1	-1.2	-0.3	5.4	1.3	31.8*	nt
C=CCN=C(NC#N)SCC(=O)c1cccc(OC)c1	nt	0.2	nt	-15.7	0.2	111.5*
Cc1ccc(S(=O)(=O)Nc2ccc3c(c2)C(=O)N([C@H](C)CO)C[C@H](C)[C@H](CN(C)Cc2ccc4c(c2)OCO4)O3)cc1	-0.5	-0.1	nt	8.0	-1.3	19.8
SMILES	E-sel inducer	FGF22 binding	FN deposit inh	rRNA inh HTS	SIRT5 block	C2C12 statin
COc1ccc(CC(=O)Nc2cccc(-c3cn4ccccc4n3)c2)cc1	nt	0.1	-2.4	-9.4	1.6	nt
Cc1nn(C)c(C)c1CCC(=O)O	nt	0.1	-1.7	29.4	-3.0	4.1
CCc1nnc(NS(=O)(=O)c2ccc(NC(=O)c3ccccc3C)cc2)s1	-0.1	43.2*	-4.1	-6.0	2.1	13.2
O=C(Nc1ccc2c(c1)[C@@H]1C[C@@H](CC(=O)N3CCCCC3)O[C@@H](CO)[C@@H]1O2)C1CCC1	-0.2	0.0	9.3	-1.3	9.3	2.5
Cc1nc(NC2CCCCC2)c2nnn(Cc3ccccc3Cl)c2n1	nt	-0.2	-6.6	24.1	-5.4	19.1
COCC#Cc1ccc2c(c1)O[C@@H](CN(C)Cc1ccccc1)[C@H](C)CN([C@H](C)CO)S2(=O)=O	0.1	-0.1	nt	-35.1	2.3	-96.7
C[C@@H]1CCCCO[C@H](CN(C)Cc2ccccc2)[C@@H](C)CN([C@@H](C)CO)C(=O)c2cc(NC(=O)C3CCCCC3)ccc2O1	0.8	0.3	nt	4.4	1.0	nt
Cc1cccc(-c2ccc([C@H]3[C@@H](CO)N4CCCCN(C(=O)NC(C)C)C[C@H]34)cc2)c1	0.6	0.4	nt	-2.7	-0.7	-1.4
Cc1ccc(Nc2n[nH]c(=S)s2)cc1F	0.6	45.8*	-3.5	-17.1	-2.6	nt
O=C(/C=C/c1ccccc1)c1ccc2c(c1)OCO2	0.1	-0.5	-1.8	-24.4*	-0.5	0.9
CC(=O)N(C)C[C@H]1Oc2ncc(/C=C/c3ccccc3)cc2C(=O)N([C@H](C)CO)C[C@H]1C	-0.1	-0.1	-0.4	5.1	-14.3	-4.3
COc1cccc(/C=N/Nc2nc3ccccc3[nH]2)c1OC	-0.1	-0.2	4.1	-24.6*	-0.5	nt
CN1CCN(C(=O)C[C@H]2C[C@H]3c4cc(NC(=O)c5cccnc5)ccc4O[C@H]3[C@@H](CO)O2)CC1	0.4	0.0	-16.2	1.4	nt	1.3
CCCNC(=O)Nc1ccc2c(c1)C(=O)N(C)[C@H]1CC[C@H](CC(=O)O)O[C@H]1CO2	-0.1	0.1	-11.1	5.6	nt	27.4
Cc1cc(C)c2oc(C(=O)Nc3ccc(S(=O)(=O)Nc4nccs4)cc3)cc(=O)c2c1	-0.1	43.1*	2.8	-8.3	-0.7	nt
N=C1C(c2nc3ccccc3s2)=C(O)CN1NC(=O)c1ccco1	32.8*	0.2	4.7	14.3	-3.5	-4.6
COc1ccccc1NC(=O)N1C[C@H]2[C@@H](c3ccccc31)[C@@H](CO)N2CC1CCCC1	0.4	0.0	nt	-19.3	-1.1	-51.0
O=C(c1cnccn1)N1CC(=O)N2[C@H](CO)[C@@H](c3ccc(C#CC4CCCC4)cc3)[C@H]2C1	0.5	nt	-0.5	3.8	4.6	nt
Oc1[nH]c2ccc(Br)cc2c1N=NC(=S)NCC1CCCO1 (centres undefined)	-0.3	0.2	-3.9	-31.5*	4.1	-6.2
CN1CCN(S(=O)(=O)c2ccc(NC(=O)Cc3ccc([N+](=O)[O-])cc3)cc2)CC1	-0.3	0.0	nt	3.7	-0.3	-2.1
O=C1C=C(c2ccccc2)C[C@H](c2cccs2)[C@H]1n1cnc([N+](=O)[O-])c1	nt	nt	-1.6	nt	nt	137.4*
